Experimental data: ChEMBL document CHEMBL1144203, “Synthesis and antiviral evaluation of acyclic azanucleosides developed from sulfanilamide as a lead structure” (Bioorg Med Chem, 2008)
pEC50: −log10 of the molar value. Active and inactive are the calls of the source. The rule behind the calls is not given here.

How the values were obtained:
[1] = Cytotoxicity against MDCK cells assessed as alteration in cell morphology by MTS assay; type: cell-based, Canis lupus familiaris; settings: dog
How it was run: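 Uninfected host cells were exposed to compound and examined under the microscope. MCC was the minimal compound concentration causing a microscopically detectable change in normal cell morphology.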

[2] = Cytotoxicity against CRFK cells assessed as decrease in cell viability by MTS assay; type: cell-based, Felis catus; settings: cat
How it was run: (§1)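 Uninfected host cells were exposed to compound. CC50 was taken as the concentration giving a 50% fall in cell viability, measured by a colorimetric formazan-based MTS assay.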

Punta Toro virus [3] = test: Antiviral activity against Punta Toro virus infected in Vero cells assessed as inhibition of virus-induced cytopathic effect by MTS assay; type: functional, organism-based
How it was run: (§2)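 Vero cell monolayers infected with Coxsackie B4 virus or Punta Toro virus, with test compounds at up to 100 μM. EC50 is the concentration giving 50% inhibition of virus-induced cytopathic effect (CPE), scored visually or from cell viability by the colorimetric formazan-based MTS assay.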

Human alphaherpesvirus 2 = test: Antiviral activity against HSV2 virus infected in HEL cells assessed as inhibition of virus-induced cytopathic effect at 100 uM by MTS assay; type: functional, organism-based
Sindbis virus = test: Antiviral activity against Sindbis virus infected in Vero cells assessed as inhibition of virus-induced cytopathic effect at 100 uM by MTS assay; type: functional, organism-based
How it was run: (§3)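 Vero cell monolayers were infected with the virus in cell-based CPE assays. EC50 is the concentration giving 50% inhibition of virus-induced cytopathic effect, scored visually or by MTS formazan colorimetric cell-viability read-out. The highest concentration tested was 100 μM for most compounds and lower for a few.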

HeLa = test: Cytotoxicity against human HeLa cells assessed as decrease in cell viability upto 100 uM by MTS assay; type: functional, cell-based
How it was run: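 Uninfected HeLa host cells were tested up to 100 μM. CC50 is the concentration causing a 50% drop in cell viability by colorimetric formazan-based MTS assay. Alternatively, MCC is the minimal concentration giving microscopically detectable alteration of normal cell morphology.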

Human alphaherpesvirus 1 = test: Antiviral activity against HSV1 virus infected in HEL cells assessed as inhibition of virus-induced cytopathic effect at 100 uM by MTS assay; type: functional, organism-based
Human respirovirus 3 = test: Antiviral activity against Parainfluenza 3 virus infected in Vero cells assessed as inhibition of virus-induced cytopathic effect at 100 uM by MTS assay; type: functional, organism-based; how it was run: as §3
Felid alphaherpesvirus 1 = test: Antiviral activity against feline herpes virus infected in CRFK cells assessed as inhibition of virus-induced cytopathic effect at 100 uM by MTS assay; type: functional, organism-based
[4] = system: Mammalian orthoreovirus 1; test: Antiviral activity against Reovirus1 infected in Vero cells assessed as inhibition of virus-induced cytopathic effect at 100 uM by MTS assay; type: functional, organism-based; how it was run: as §3
Feline coronavirus = test: Antiviral activity against feline coronavirus infected in CRFK cells assessed as inhibition of virus-induced cytopathic effect at 100 uM by MTS assay; type: functional, organism-based
Coxsackievirus B4 [5] = test: Antiviral activity against Coxsackievirus B4 infected in Vero cells assessed as inhibition of virus-induced cytopathic effect by MTS assay; type: functional, organism-based; settings: Enterovirus B; how it was run: as §2
HEL = test: Cytotoxicity against HEL cells assessed as decrease in cell viability upto 100 uM by MTS assay; type: cell-based; settings: human
Coxsackievirus B4 [6] = test: Antiviral activity against Coxsackievirus B4 infected in HeLa cells assessed as inhibition of virus-induced cytopathic effect at 100 uM by MTS assay; type: functional, organism-based
How it was run: (§4)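 HeLa cells were infected with the virus, and compounds were tested up to 100 μM. EC50 is the concentration that halves virus-induced cytopathic effect, read by visual CPE scoring or by MTS formazan colorimetric viability measurement.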

[7] = Cytotoxicity against MDCK cells assessed as decrease in cell viability by MTS assay; type: cell-based, Canis lupus familiaris; settings: dog; how it was run: as §1
[8] = system: Respiratory syncytial virus; test: Antiviral activity against respiratory syncytial virus infected in HeLa cells assessed as inhibition of virus-induced cytopathic effect at 100 uM by MTS assay; type: functional, organism-based; how it was run: as §4
MDCK = test: Cytotoxicity against MDCK cells assessed as decrease in cell viability upto 100 uM by MTS assay; type: cell-based, Canis lupus familiaris; settings: dog
Punta Toro virus [9] = test: Antiviral activity against Punta Toro virus infected in Vero cells assessed as inhibition of virus-induced cytopathic effect at 100 uM by MTS assay; type: functional, organism-based; how it was run: as §3
[10] = Cytotoxicity against CRFK cells assessed as decrease in cell viability upto 100 uM by MTS assay; type: cell-based, Felis catus; settings: cat
Coxsackievirus B4 [11] = test: Antiviral activity against Coxsackievirus B4 infected in Vero cells assessed as inhibition of virus-induced cytopathic effect at 100 uM by MTS assay; type: functional, organism-based; how it was run: as §3
Vero = test: Cytotoxicity against african green monkey Vero cells assessed as decrease in cell viability upto 100 uM by MTS assay; type: cell-based; settings: chlorocebus sabaeus

SMILES: CC(C)(C)C(=O)OCCN(Cn1cc(F)c(=O)[nH]c1=O)S(=O)(=O)c1cccc([N+](=O)[O-])c1
- MCC [1]: ≥ 100 µM
- CC50 [2]: 95 µM
- pEC50 (Punta Toro virus [3]): 4.00
- Activity (Human alphaherpesvirus 2): inactive
- Activity (Sindbis virus): inactive
- Activity (HeLa): inactive
- Activity (Human alphaherpesvirus 1): inactive
- Activity (Human respirovirus 3): inactive
- Activity (Felid alphaherpesvirus 1): inactive
- Activity [4]: inactive
- Activity (Feline coronavirus): inactive
- pEC50 (Coxsackievirus B4 [5]): 4.00
- Activity (HEL): Not Active
- Activity (Coxsackievirus B4 [6]): inactive
- CC50 [7]: > 100 µM
- Activity [8]: inactive

SMILES: CC(=O)Nc1ccc(S(=O)(=O)N(CCO)Cn2ccc(=O)[nH]c2=O)cc1
- Activity (MDCK): Not Active
- Activity (Human alphaherpesvirus 2): inactive
- Activity (Sindbis virus): inactive
- Activity (HeLa): inactive
- Activity (Human alphaherpesvirus 1): inactive
- Activity (Human respirovirus 3): inactive
- Activity (Felid alphaherpesvirus 1): inactive
- Activity (Punta Toro virus [9]): inactive
- Activity [4]: inactive
- Activity [10]: Not Active
- Activity (Feline coronavirus): inactive
- Activity (HEL): Not Active
- Activity (Coxsackievirus B4 [6]): inactive
- Activity [8]: inactive
- Activity (Coxsackievirus B4 [11]): inactive
- Activity (Vero): Not Active
